Results published in paper PMC2112435 (The Journal of Cell Biology, 1983).

Tests used:
[1] = system: polymorphonuclear leukocytes (PMNs); test: 3H-FNLLP peptide uptake and release by PMN monolayers; assay type: cell-based, rabbit
[2] = system: polymorphonuclear leukocytes (PMNs); settings: chemotactic peptide taken up by PMNs; cited from earlier work
[3] = system: polymorphonuclear leukocytes (PMNs); test: 125I-BSA uptake and release of TCA-precipitable BSA by PMNs; assay type: cell-based, rabbit; settings: for k2, rate constant of further processing / k3, rate constant of release of intact material / k3/k2 + k3 / Rate constant for depletion of Ap: Table I
Method in brief: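 Rabbit PMNs in HBSS with 2.4 mg/ml HEPES, 3.3×10^6 cells/ml, settled 15 min at 23°C as a monolayer. Incubated 30 min at 37°C with ¹²⁵I-BSA (6.5 μCi/ml), 1% unlabeled BSA and 2×10^-8 M unlabeled FNLLP to stimulate pinocytosis. Washed 10 min at 4°C, then held in fresh HBSS at 37°C or 4°C for varied times. Medium assayed for TCA-precipitable counts. k3 (release) and k2 (digestion/storage) taken from a kinetic pinosome model.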

[4] = Table I line 2, 2 x 10-0 M/L as printed
[5] = Table I line 4, 2 X 10^-5 M/L as printed (second time)

**Q.** Which “rate constant of filling the reversible pinocytic pool” value ([1]; 2 x 10^-8 M 3H-FNLLP, 37C (Fig. 10)) does the source give for “N-formyinorleucylleucylphenylalanme [FNLLP]” here?
**A.** 0.165 min⁻¹

**Q.** And the “k2, rate constant of further processing (digestion or storage)” value (shortened to “k2, rate constant … (digestion or storage)”) ([1]; Table I line 1, 2 X 10^-5 M/L)?
**A.** 0.097 min⁻¹

**Q.** And the “k3, rate constant of release of intact peptide” value ([1]; Table I line 1, 2 X 10^-5 M/L)?
**A.** 0.101 min⁻¹

**Q.** And the “k3/k2 + k3” value ([1]; Table I line 1, 2 X 10^-5 M/L)?
**A.** 0.51

**Q.** What about the “k3, rate constant of release of intact peptide” value [1, 4] of the same substance?
**A.** 0.095 min⁻¹

**Q.** What about the “k3/k2 + k3” value [1, 4] of the same substance?
**A.** 0.50

**Q.** What about the “k2, rate constant … (digestion or storage)” value ([1]; Table I line 3, 2 X 10^-7 M/L) of the same substance?
**A.** 0.117 min⁻¹

**Q.** What about the “k3, rate constant of release of intact peptide” value ([1]; Table I line 3, 2 X 10^-7 M/L) of the same substance?
**A.** 0.081 min⁻¹

**Q.** And the “k3/k2 + k3” value ([1]; Table I line 3, 2 X 10^-7 M/L)?
**A.** 0.41

**Q.** What about the “k2, rate constant … (digestion or storage)” value [1, 5] of the same substance?
**A.** 0.131 min⁻¹

**Q.** And the “k3, rate constant of release of intact peptide” value [1, 5]?
**A.** 0.067 min⁻¹

**Q.** And the “k3/k2 + k3” value [1, 5]?
**A.** 0.34

**Q.** And the “k2, rate constant … (digestion or storage)” value ([1]; Table I line 5, 2 X 10^-9 M/L)?
**A.** 0,128 min-1

**Q.** What about the “k3, rate constant of release of intact peptide” value ([1]; Table I line 5, 2 X 10^-9 M/L) of the same substance?
**A.** 0,070 min-1

**Q.** What about the “k3/k2 + k3” value ([1]; Table I line 5, 2 X 10^-9 M/L) of the same substance?
**A.** 0.35

**Q.** And the “probability that pinocytosed material will be released intact, ratio k3/(k2 + k3)” value ([1]; estimate from Table I)?
**A.** approximately 0.5

**Q.** And the “t1/2 of release of accumulated peptide as intact peptide” value ([1]; inhibitor cocktail (5 mM 2-deoxy-D-glucose, 1 mM sodium fluoride, 0.3 M sucrose, glucose-free HBSS), 37C, 2 x 10^-8 M 3H-FNLLP)?
**A.** 4 min

**Q.** What about the “time at which the amount of peptide accumulated reaches a plateau” value ([1]; inhibitor cocktail, 2 x 10^-8 M 3H-FNLLP, 37C (Fig. 5)) of the same substance?
**A.** ~ 15 min

**Q.** What about the “rate constant of release of intact peptide” value ([1]; inhibitor cocktail, 37C, 2 x 10^-8 M 3H-FNLLP) of the same substance?
**A.** 0.173 min⁻¹

**Q.** And the “t1/2 of release as digested peptide” value [2]?
**A.** 23 min

**Q.** Which results are given for “BSA: bovine serum albumin (fatty-acid-free), iodinated by the chloramine-T method, pinocytic marker”?
**A.** k2, rate constant of further processing ([3]; BSA 1.5 X 101 cpm/L as printed): 0.080 min⁻¹; k3, rate constant of release of intact material ([3]; BSA 1.5 X 101 cpm/L as printed): 0,103 min-1; k3/k2 + k3 ([3]; BSA 1.5 X 101 cpm/L as printed): 0.56; k2, rate constant of further processing ([3]; BSA 3.7 X 109 cpm/L): 0,076 min-1; k3, rate constant of release of intact material ([3]; BSA 3.7 X 109 cpm/L): 0.108 min⁻¹; k3/k2 + k3 ([3]; BSA 3.7 X 109 cpm/L): 0.59; Rate constant for depletion of Ap ([3]; BSA concentration 1.5 X 101 cpm/L as printed): 0.182 min⁻¹; Rate constant for depletion of Ap ([3]; BSA concentration 3.7 X 109 cpm/L): 0.182 min⁻¹; rate constant of release of TCA-precipitable BSA ([3]; as Fig. 4, release at 37C): 0.182 min⁻¹; half-life of release of intact material ([3]; uptake primarily via bulk-fluid-phase): ~4 min
